Data reported in the EternaBench riboswitch data.

Test system: MS2 coat protein
Assay: apparent Kd, MS2 coat protein; higher = weaker binding; RNA-MaP array; FMN 200 µM where present
Procedure, shortened: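 Designs were transcribed by stalled E. coli RNA polymerase on Illumina sequencing-chip clusters. They were titrated with SNAP-549-labelled MS2 coat protein from 0.7 or 1.5 nM, doubling to 3 µM, without and then with constant ligand. Buffer: 100 mM Tris-HCl pH 7.5, 80 mM KCl, 4 mM MgCl2, BSA, DTT, yeast tRNA, Tween-20. Green signal was normalised to red-channel RNA signal and control-cluster median Fmax. Apparent Kd is the median of filtered per-cluster binding-curve fits.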

[1] = designed as: OFF switch for flavin mononucleotide, no ligand
[2] = ligand present: flavin mononucleotide, designed as: OFF switch for flavin mononucleotide
[3] = designed as: ON switch for flavin mononucleotide, no ligand
[4] = ligand present: flavin mononucleotide, designed as: ON switch for flavin mononucleotide

Sequence | apparent Kd [1] [nM] | apparent Kd [2] [nM] | apparent Kd [3] [nM] | apparent Kd [4] [nM]
AGAUCACAUGAGGAUCACCCAUGUCAGGAUAUGAUACUAUGUACUUCGGUACAUAGUAUCAGAAGGGAUAUAAA | 70.7 | 239 | – | –
AGAUCGAGUGUGAGGAUAUUGACCGGACGACCCAUCGAGAAGGCACAUGAGGAUCACCCAUGUGAUUCGGCUCA | 17.7 | 26.4 | – | –
AGAUGACAAAGUCAUCUCGCGCUGACAUGAGGAUCACCCAUGUAGGAUAUAUUACUCAAAGAGUAAUAGAAGGACAUGUGUCUU | 29.9 | 72.2 | – | –
AGAUGGCGAGGAUAUACAUGAGGAUCACCCAUGUGAAGAUAAAGAGUGAGGAAGAAAAGUAGAAGGCGCUGUCA | 123 | 506 | – | –
AGAUGGCGAGGAUAUACAUGAGGAUCACCCAUGUGAGAUAAAUAAGUGAGGAAGAAAAGUAGAAGGCGCUGUCA | 81.3 | 387 | – | –
AGAUUCAUGGCCCGUUCGGGCUCACAUGAGGAUCACCCAUGUGAGGAUAUGACGUACCUGACUCGUCAGAAGGCGCAUGCGAAU | 7.41 | 13.7 | – | –
AGAUUCAUGGCCCGUUUGGGCCCACAUGAGGAUCACCCAUGUGAGGAUAUGACGUACCUGACUCGUCAGAAGGCGCAUGCGAAA | 7.45 | 16.7 | – | –
AGAUUUGUACAUGAGGAUCACCCAUGUUAAUAGGUGUUUGUCAGAAGGCAUUAAGAGAGAAUUAAUGAGGAUAUGAAGUUACAU | – | – | 42.3 | 21.7
AGCAACAUGAGGAUCACCCAUGUUGGUUCGAAAACGGACUCACAGGAUAUGCAGCGUGAUCGCUCGCAGAAGGGUGCGUCCUCA | – | – | 51.2 | 38.7
AGCAAGUAUACAUGAGGAUCACCCAUGUUUUUUAGGGUUAUCAGAAGGUACAUUUUGAGAUAGAGUAAGGAUAUGAAAUAUGCG | – | – | 214 | 130
AGCACGUCAGGAUAUCUGAUGUCUAACUUCGGUUAGACAUCAGAGAAGGGACAUGAGGAUCACCCAUGUGCAAA | 60.6 | 77.9 | – | –
AGCAGACGAGGAUAUAAAUUUGAUAACAUGAGGAUCACCCAUGUGAUCGAUAGAUCAAAUUUAGAAGGCGUCUGCU | 647 | 940 | – | –
AGCAGACGAGGAUAUAGAUUUAGAUACAUGAGGAUCACCCAUGUAUAGAUGUAUUUAGAUUUAGAAGGCGUCUGCU | 211 | 221 | – | –
AGCAUGGUAGGAUAUACGGAGCAUUAGGGUUUGUUGUGUGGACAUGAGGAUCACCCAUGUAGAAGGGCCGUGCA | 47 | 64.2 | – | –
AGCAUGUAAGGAUAUGCAAGUGGCACGGAUAGUACCAGAAAGCAGAAGGUACAUGAGGAUCACCCAUGUGCUCC | 26.8 | 94.9 | – | –
AGCAUGUGAGGAUAUGCAGUUGACCGGUACGCCCAGUCAGGGCAGAAGGCACAUGAGGAUCACCCAUGUGAUAG | 44.7 | 122 | – | –
AGCCUACAUGAGGAUCACCCAUGUCAGGAUAUCUCGCGGCGCGUCAAGUUCACGCCGCAGAGAAGGGACUCGGG | 47.9 | 47.3 | – | –
AGCGAACAUGAGGAUCACCCAUGUGAAAAACAUAGAGGAUAUGUCGCAUGAGUGUAAAAGACAGAAGGCUAUCGCA | – | – | 225 | 54.8
AGCGGCCGAGGAUAUACAAUCCUCCUGGCAGCCUGUCUGCCACAUGAGGAUCACCCAUGUAGAAGGCGGACCGC | 167 | 38.3 | – | –

Sequence | apparent Kd [1] [nM] | apparent Kd [2] [nM] | apparent Kd [3] [nM] | apparent Kd [4] [nM]
AGCGGCGCGGGCCACCGCAGAACCAGAAGGACAUGAGGAUCACCCAUGUAACAGAACAGGGCGGUGUAGGAUAUGGCAGGCUCG | 25.1 | 46.2 | – | –
AGCGUGUUAGGAUAUACACGACGCUGGGUAGCUAGCGGAGGGUAGAAGGGACAUGAGGAUCACCCAUGUUCGGG | 74.1 | 105 | – | –
AGCUACGUUUCGUAGCAGCUAGGUGAGGAUAUCCUUUACAUGAGGAUCACCCAUGUUUAGCCAUGGGAGAAGGCGCCUAGAAAG | – | – | 1090 | 113
AGCUACGUUUCGUAGCAGUGUCAUCGAGAAGGCCCUGACAUGAGGAUCACCCAUGUUGUUACAUGGGAGGAUAUCGAUGAUACU | – | – | 13.4 | 5.59
AGCUACGUUUCGUAGCAGUGUCAUCGAGAAGGCCCUUACGUGACAACAUGAGGAUCACCCAUGUGGGAGGAUAUCGAUGAUACA | – | – | 11.8 | 11.5
AGCUAGUGAGGAUAUACGAACAUGUCAAAAGACGUGAAUAAACAUGAGGAUCACCCAUGUAGAAGGCACUAGCA | 17.5 | 16.2 | – | –
AGCUGGUGACAGCAUCCAUCAAAACAUGAGGAUCACCCAUGUAGAAGGCUGUACGGUUACCGUACAGAGGAUAUACAAUGAUGA | 16.3 | 27.3 | – | –
AGCUGGUGACAGCAUCCAUCAUAACAUGAGGAUCACCCAUGUAGAAGGCUGUACGGUUACCGUACAGAGGAUAUACAAUGAUGG | 7.4 | 7.32 | – | –
AGCUGUGGCAGAGGAUAUACUUCAAUAAUCCAUUGCAAAUAGCGAUGGACAUGAGGAUCACCCAUGUAGAAGGCUGUCUCAGCA | 19.9 | 46.2 | – | –
AGCUGUGGCCGAGGAUAUCUAAAACCUCAAAACGAAAUAUAAUCGAACAUGAGGAUCACCCAUGUAGAGAAGGCGGUCUCAGCA | 270 | 514 | – | –
AGCUGUGGCCGAGGAUAUCUAACAAUCCAAACCGAAAUAUAAUCGGACAUGAGGAUCACCCAUGUAGAGAAGGCGGUCUCAGCA | 48.1 | 65 | – | –
AGCUGUGGCCGAGGAUAUCUAUCUUCAAUAACCGAAAUAUAAUCGGACAUGAGGAUCACCCAUGUAGAGAAGGCGGUCUCAGCA | 33.6 | 84.5 | – | –
AGGAAACAUGAGGAUCACCCAUGUAAAGAAGGGUGAGGAUAUACAAAGAAAAGAAAGAAAGUAGAAGGCACAAAAG | – | – | 556 | 635
AGGAAACAUGAGGAUCACCCAUGUAAAGAUGGGCGAGGAUAUCGAAAGAAAAGAAAGAAACGAGAAGGCGCAAAAG | – | – | 305 | 72.1
AGGACGAGGCAGAAGGGACAUGAGGAUCACCCAUGUACCGUGGUUCAGCAGUCAGGAUAUGCCGUACGUAAACAUAUCGUAAGA | 10.3 | 71 | – | –
AGGAGAAAUGUAGGAUAUGGAUAUAUAUAUGGGCAAAGCGCAUAUAUAUAUCCAGAAGGACAUGAGGAUCACCCAUGUUUCCCU | 11.8 | 13 | – | –
AGGCCGCUACGCCGGCUUCACGCACAGGAUAUGCAGUUACAUGAGGAUCACCCAUGUGGCCAUGUGCAGAAGGGUGGUUCGCGA | – | – | 39.5 | 18.6
AGGCGUGCUGAGGAUAUACUACCGGUUGCGAUAGUAGAAGGUAGCACAUGAGGAUCACCCAUGUGGUCAGAUGC | 24 | 64.6 | – | –
AGGGAGUAAGGAUAUCGGAAAGGACACGAAAGUGACAAAGACGAGAAGGUACAUGAGGAUCACCCAUGUAAAAA | 21.3 | 20.1 | – | –

Sequence | apparent Kd [1] [nM] | apparent Kd [2] [nM] | apparent Kd [3] [nM] | apparent Kd [4] [nM]
AGGGAGUUAGGAUAUGCUGCUCGUCACUUGCGUGAUGAGUAGCAGAAGGAACAUGAGGAUCACCCAUGUAAAGA | 34.9 | 28.8 | – | –
AGGGUGGGCUCAGGAUAUCAGGGAGAGAUGUGGACAUGAGGAUCACCCAUGUACCAGUGUUGUCAUGAGAAGGGAGAUACUGUA | – | – | 52.7 | 28
AGGUAAGACUUAAUUGUGCUGGUGAGAAGGCUACUGGUUGUGGUCUACAUGAGGAUCACCCAUGUUGAGGAUAUCAUCGGUAUC | 606 | 72.7 | – | –
AGGUAAGACUUAAUUGUGCUGGUGAGAAGGCUGCUGGUUGUGGUCUACAUGAGGAUCACCCAUGUUGAGGAUAUCAUCGGUAUC | 711 | 103 | – | –
AGGUGACAUGAGGAUCACCCAUGUCAGGAUAUAUACACCGCCGGCGUGAAGCCGGCGGAUAGAAGGGACAAAAU | 17.1 | 21.3 | – | –
AGGUGACAUGAGGAUCACCCAUGUGAGGAUAUCUGGAUACUCUUUAUUUUAGAUAUCCAGAGAAGGCACACCCU | 263 | 502 | – | –
AGUAACAGAGGAUAUACUGUUUUAUGUAUUUAUUAUUUUAAACAUGAGGAUCACCCAUGUAGAAGGCUGAAUGA | 24.5 | 23.3 | – | –
AGUAACAGAGGAUAUACUGUUUUAUGUGUUUGUUAUUUUGAACAUGAGGAUCACCCAUGUAGAAGGCUGAAUAA | 22.2 | 21.3 | – | –
AGUAACUCAGAUCUUUUGAACAUGAGGAUCACCCAUGUAUUGAGAAGGAGCUGGAAGAGAGACAGCUAGGAUAUCAGAGUUGCG | 5.96 | 7.19 | – | –
AGUACCAUGUAGAAGGGAUAUCUGAUUCAGAUAUCAGGAUAUACAUGAGGAUCACCCAUGUAAAUGUACUGCACGAGAGUGCAA | 14.7 | 50.2 | – | –
AGUACUACAGGAUAUACAUGAAUGAUAAUCAUUACCCUUAUACAUGAGGAUCACCCAUGUAGAAGGGUAGUACA | 16.4 | 20 | – | –
AGUACUCCAGAAGGAUAUGCAUCGGUGGAUGUCCUUAGGCGGACGGUCACAUGAGGAUCACCCAUGUAGAAGGUCUGGGAGCCG | 39.8 | 238 | – | –
AGUAGAUCAGGAUAUACGUAAAUGGUAAUUAUGUAACUUUUACAUGAGGAUCACCCAUGUAGAAGGGAUCUACA | 17.5 | 18.1 | – | –
AGUCAUUUACAGAAGGGUAGUUGGGUUAUACAUGAGGAUCACCCAUGUUUUACAGGAUAUGUGUUUUGUUACUAUUAAAGUUCA | 65.7 | 120 | – | –
AGUCCACAUGAGGAUCACCCAUGUCAGGAUAUCUGCUGGAAGAGGGCAGAAAGCCAGGAGAGAAGGGACCUGGG | 37.9 | 74.5 | – | –
AGUCCAGAAGGAUAUACAUAGGUGAUAAAAAAAAAAAAACUACAUGAGGAUCACCCAUGUAGAAGGUCUGGACA | 61.9 | 40 | – | –
AGUCGGAGCAGAGGAUAUUACAUGAGGAUCACCCAUGUAAAUGGAAUAAGCUGGAAACAGCAAUGUAAGAAGGCUGCUCCGACA | 67.4 | 540 | – | –
AGUCGGAGCAGAGGAUAUUACAUGAGGAUCACCCAUGUAAUAAAUGGAAGCUGGAAACAGCAAUGUAAGAAGGCUGCUCCGACA | 16.4 | 47.9 | – | –
